Measurements as given in paper PMC4373334 (Journal of Cellular and Molecular Medicine, 2010).

Assays:
[1] = system: Zucker obese (fa/fa) rats; assay: Zucker obese rat: tail tendon collagen solubility and Ehrlich adducts; assay type: in vivo; conditions: for reduction of Ehrlich positive material versus ZK: not significant; for Collagen solubility: acetic acid; for Collagen solubility / Ehrlich adducts: end of the experiment
Summary of the method: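 Tail tendons from treated Zucker fa/fa rats (drinking water, 30 mg/kg/24 h, weeks 6–30) cleaned and washed in ice-cold 75 mM phosphate buffer, pH 7.00, then lyophilized. Solubility determined on 10 mg samples; hydroxyproline measured after acid hydrolysis, collagen taken as 14% hydroxyproline. Ehrlich adducts and fluorescence (ex 365/em 416 nm) measured on 50 mg pepsin-digested collagen, blank-corrected, per mg collagen.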

[2] = system: Zucker obese (fa/fa) rats; assay: Zucker obese rat: renal function; assay type: in vivo; conditions: for restraint of proteinuria/albuminuria/creatininuria: 24 hr urinary excretion, end of treatment; for change in creatinine clearance (GFR) versus ZK / change in plasma creatinine concentration versus ZK / restraint of the increase in urinary albumin-to-creatinine ratio: end of 24-week treatment
[3] = Stability in rat kidney S 9000 fraction; assay type: in vitro ADME
Summary of the method: (§1)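 Matrices were human serum (healthy donors, 25–30 yr), human liver S9000 fraction or rat kidney S9000 fraction (0.25 g/ml), pre-warmed 10 min at 37°C. Test compound added from a 1 mM solution in 10 mM PBS, pH 7.4; PBS-only controls run alongside. Sampled at 0–120 min, with 24 h added for serum. Internal standard added, then perchloric acid deproteinization (15 min, 4°C), centrifugation and LC-MS/MS.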

[4] = system: Zucker obese (fa/fa) rats; assay: Zucker obese rat: kidney cholesterol and triglycerides content; assay type: in vivo; conditions: end of 24-week treatment, S 9.000 kidney fraction
Summary of the method: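 Zucker fa/fa rats dosed via drinking water at 30 mg/kg/24 h from week 6 to week 30; six rats per group used for tissue. Kidney frozen in liquid nitrogen. Total cholesterol and triglycerides measured with commercial kits in S9000 kidney fraction (0.25 g/ml), expressed as μg/mg protein.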

[5] = system: Zucker obese (fa/fa) rats; assay: Zucker obese rat, 24-week treatment: body weight and food intake; assay type: in vivo; conditions: 30 weeks of age, 30 mg/kg/day for 24 weeks
Summary of the method: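 Male Zucker fa/fa rats bought at 5 weeks, with lean Fa/Fa littermates as reference. Housed singly at 22 ± 1°C on a 12 h light/dark cycle, standard chow, 1 week acclimation. Randomized to three groups of 12. Test compound given in drinking water, concentration adjusted weekly to 30 mg/kg/24 h, from week 6 to week 30.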

[6] = HNE quenching ability in homogeneous solution; conditions: HNE 200 μM; for HNE quenched: 1:10 molar excess, 24 hrs of incubation; for residual amount of HNE: quencher 2 mM (1:10), phosphate buffer pH 7.4, 37°C, 60 min
[7] = ACR quenching ability in homogeneous solution; conditions: 60 min; for percentage amount of ACR quenched: ACR 50 μM, quencher 500 μM (1:10); for ACR disappeared: ACR 200 μM, 1:10 molar excess
[8] = system: Zucker obese (fa/fa) rats; assay: Zucker obese rat: systolic blood pressure by tail-cuff plethysmography; assay type: in vivo; conditions: end of the experiment (30 weeks)
Summary of the method: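 Zucker fa/fa rats dosed in drinking water (30 mg/kg/24 h, weeks 6–30). Systolic pressure taken monthly by tail-cuff plethysmography in conscious, unanaesthetized rats pre-warmed 30 min at 37°C and restrained in a plastic chamber. Heart rate taken from the arterial pulse wave.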

[9] = system: Zucker obese (fa/fa) rats; assay: Zucker obese rat: kidney protein carbonyl content; assay type: in vivo; conditions: for Kidney PCOs: end of the experiment; for reduction of kidney PCOs versus ZK: kidney homogenates
Summary of the method: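 Kidneys taken at week 30 from Zucker fa/fa rats (six per group) given test compound in drinking water at 30 mg/kg/24 h. Homogenate 25% w/v in 0.15 M KCl, pH 7.4, with protease inhibitors, centrifuged at 12,000 ×g for 10 min. Total protein carbonyls read at 366 nm (ε 22,000/M/cm), expressed as nmoles/mg protein.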

[10] = system: Zucker obese (fa/fa) rats; assay: Zucker obese rat: renal morphology and morphometry; assay type: in vivo; conditions: for mean glomerular diameter / glomerular and interstitial changes (glomerulosclerosis, tubulointerstitial damage) versus ZK: 30 weeks; for mean glomerular diameter: ZK 1.098 ± 0.05; for glomerular and interstitial changes (glomerulosclerosis, tubulointerstitial damage) versus ZK: light microscopy
[11] = Zucker obese rat: carnosine levels in plasma, urine and renal tissue; assay type: in vivo; conditions: for Carnosine level, Urine: no compound given during 24 hr in metabolic cage
[12] = Pharmacokinetic profile in the rat after oral administration; assay type: in vivo, Sprague-Dawley rats; conditions: for Cmax: pre-dose concentration subtracted
Summary of the method: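 Single oral dose of 100 mg/kg given to three male Sprague-Dawley rats per test compound. Plasma sampled pre-dose and at 0.25, 0.5, 1, 2, 4, 6 and 24 h, stored at –80°C, and assayed by LC-MS/MS. Pre-dose (endogenous) level subtracted. Non-compartmental analysis: Cmax and tmax read from raw data; AUC0–tlast by linear trapezoidal rule.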

[13] = system: Zucker obese (fa/fa) rats; assay: Zucker obese rat: urinary oxidative/carbonyl stress indices; assay type: in vivo; conditions: end of the experiment; for AGEs: urine fluorescence; for CAR-HNE level / 8-epi-PGF2α level: urine; for CAR-HNE level: LC-ESI-MS/MS
Summary of the method: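 24 h urine from treated Zucker fa/fa rats (drinking water, 30 mg/kg/24 h, weeks 6–30). 8-epi-PGF2α and TXB2 measured by enzyme immunoassay. Low-molecular-weight AGEs read by fluorescence (ex 370/em 440 nm), expressed per mg urinary creatinine. CAR-HNE Michael adduct quantified by LC-ESI-MS/MS.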

Stability = assay type: in vitro ADME, human; conditions: for stability to enzymatic hydrolysis in human serum: 37°C, followed over 24 hrs
Summary of the method: as §1

[14] = Stability in human liver S 9.000 fraction; assay type: in vitro ADME; conditions: within 15 min, then unchanged until 120 min
Summary of the method: as §1

[15] = system: Zucker obese (fa/fa) rats; assay: Zucker obese rat, 24-week treatment: plasma parameters; assay type: in vivo; conditions: for change in plasma cholesterol versus ZK / change in plasma triglycerides versus ZK: after 24 weeks, 30 mg/kg/day; for insulin resistance (HOMA-IR) versus ZK / reduction of hyperinsulinaemia (plasma insulin) versus ZK / effect on plasma glucose levels: end of 24-week treatment; for effect on plasma glucose levels: fasting
Summary of the method: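 Male Zucker fa/fa rats (lean littermates as reference), 12 per group, received test compound in drinking water at 30 mg/kg/24 h from week 6 to week 30. Plasma spun 15 min at 4°C and stored at –80°C. Cholesterol, triglycerides, glucose and insulin measured by enzymatic-colorimetric kits. HOMA-IR calculated from fasting glucose and insulin.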

[16] = cited from earlier work
[17] = human beings receiving 450 mg, 15 min up to 300 min; cited from earlier work
Stability in rat serum = assay type: in vitro ADME
[18] = male, Sprague-Dawley, rat, plasma, po, 100 mg/kg

NCCC(=O)N[C@H](Cc1c[nH]cn1)C(=O)O [D-CAR, β-alanyl-D-histidine]
reduction of Ehrlich positive material versus ZK [1]: ~21.7%
Collagen solubility ([1]; tail tendon collagen): 71.4 ± 3.14 ^* ^* %
Ehrlich adducts ([1]; tail tendon collagen): 0.747 ± 0.384 µmol/mg
restraint of proteinuria/albuminuria/creatininuria [2]: approximately 50%
change in creatinine clearance (GFR) versus ZK [2]: +25.1%
change in plasma creatinine concentration versus ZK [2]: –36%
restraint of the increase in urinary albumin-to-creatinine ratio [2]: 65–70%
remaining in rat kidney ([3]; 120 min of incubation): 91%
total cholesterol content in kidney [4]: 6.668 ± 0.5087 μg/mg protein
triglycerides content in kidney [4]: 10.66 ± 0.3616 μg/mg protein
body weight difference versus LN [5]: +40%
body weight difference versus ZK [5]: –9%
HNE quenched [6]: ~100%
residual amount of HNE [6]: 46.9 ± 2.3%
percentage amount of ACR quenched [7]: 65.0 ± 3.3%
ACR disappeared [7]: ~100%
SBP [8]: 137 ± 4 mmHg
reduction of SBP versus ZK [8]: 15.7%
Kidney PCOs [9]: 6.61 ± 1.52 ^* nmol/mg prot
reduction of kidney PCOs versus ZK [9]: 42.61%
mean glomerular diameter [10]: 1.042 ± 0.005
GBM thickness ([10]; electron microscopy, four animals per group): 3.75 ± 0.8 nm
glomerular and interstitial changes (glomerulosclerosis, tubulointerstitial damage) versus ZK [10]: not significantly modified
Carnosine level, Kidney ([11]; end of the experiment): 127.7 ± 17.00 ^* ^*/°°° nmol/g wet tissue
increase in kidney CAR content compared to ZK ([11]; end of the experiment): 14.4 fold
increase of plasma carnosine concentration ([11]; end of the experiment): > 10 fold
Carnosine level, Plasma ([11]; end of the experiment, 30 mg/kg/day for 24 weeks): 5.37 ± 3.04 nmol/mL
Carnosine level, Urine ([11]; end of the experiment): 10,069 ± 1844 ^* ^*/°°° nmol/day
half-life ([12]; oral 100 mg/kg, rat plasma): 3.36 h
systemic exposure up to infinite time AUC(0–∞) ([12]; oral 100 mg/kg, rat plasma): 318.62 ± 24.75 µM·h
time until plasma concentration returned to baseline ([12]; oral 100 mg/kg, rat plasma): 24 h
Cmax ([12]; oral 100 mg/kg, rat plasma): 52.86 ± 2.86 µM
tmax ([12]; oral 100 mg/kg, rat plasma, 100 mg/kg): 2 h
effect on urinary TXB2 excretion rates [13]: did not affect
increase in urinary CAR-HNE levels compared to ZK [13]: 2.2 fold
AGEs [13]: 324.4 ± 21.8 ^* ^* FU/mg creatinine/day
CAR-HNE level [13]: 0.982 ± 0.33 nmol/day
8-epi-PGF2α level [13]: 42.1 ± 3.9 ng/day
stability to enzymatic hydrolysis in human serum (Stability): remained unchanged until 6 hrs incubation
decrease in human serum (Stability; after 24 hrs of incubation): 6%
hydrolysis in human liver [14]: ~30%
change in plasma cholesterol versus ZK [15]: –45%
change in plasma triglycerides versus ZK [15]: –43%
insulin resistance (HOMA-IR) versus ZK [15]: significantly improved
reduction of hyperinsulinaemia (plasma insulin) versus ZK [15]: 33.03%
effect on plasma glucose levels [15]: did not significantly affect

NCCC(=O)N[C@@H](Cc1cnc[nH]1)C(=O)O [L-CAR, β-alanyl-L-histidine]
reduction of Ehrlich positive material versus ZK [1]: ~9.1%
increase of collagen solubility compared to ZK ([1]; tail tendon collagen): 66.4%
Collagen solubility ([1]; tail tendon collagen): 65.4 ± 2.58 ^* %
Ehrlich adducts ([1]; tail tendon collagen): 0.868 ± 0.39 µmol/mg
restraint of proteinuria/albuminuria/creatininuria [2]: approximately 50%
change in creatinine clearance (GFR) versus ZK [2]: +28.3%
change in plasma creatinine concentration versus ZK [2]: –31.7%
restraint of the increase in urinary albumin-to-creatinine ratio [2]: 65–70%
hydrolysis in rat kidney ([3]; during the sample processing time): about 93%
total cholesterol content in kidney [4]: 6.31 ± 0.5115 μg/mg protein
triglycerides content in kidney [4]: 12.01 ± 0.9528 μg/mg protein
time to hydrolysis in human serum [16]: ≤ 5 min
CAR in serum after oral supplementation [17]: No CAR was detected in serum specimens
stability in rat serum (Stability in rat serum): no significant reduction within at least 6 hrs
body weight difference versus LN [5]: +35.8%
body weight difference versus ZK [5]: –12%
HNE quenched [6]: ~100%
residual amount of HNE [6]: 46.2 ± 2.73%
percentage amount of ACR quenched [7]: 63.8 ± 3.5%
ACR disappeared [7]: ~100%
SBP [8]: 145 ± 3 mmHg
reduction of SBP versus ZK [8]: 11.5%
Kidney PCOs [9]: 8.83 ± 1.91 nmol/mg prot
reduction of kidney PCOs versus ZK [9]: 23.4%
mean glomerular diameter [10]: 1.023 ± 0.02
glomerular and interstitial changes (glomerulosclerosis, tubulointerstitial damage) versus ZK [10]: not significantly modified
concentration at 24 weeks ([11]; Zucker obese, rat, plasma, oral, 30 mg/kg/day): 0.473 ± 0.13 µM
Carnosine level, Kidney ([11]; end of the experiment): 14.67 ± 2.09 nmol/g wet tissue
increase in kidney CAR content compared to ZK ([11]; end of the experiment): 1.6 fold
Carnosine level, Urine ([11]; end of the experiment): 32.62 ± 1.25 nmol/day
half-life [12, 18]: 0.24 ± 0.02 h
tmax [12, 18]: 1 h
systemic exposure up to infinite time AUC(0–∞) ([12]; oral 100 mg/kg, rat plasma): 118.45 ± 9.24 µM·h
time until plasma concentration returned to baseline ([12]; oral 100 mg/kg, rat plasma): 2 h
Cmax ([12]; oral 100 mg/kg, rat plasma): 147.7 ± 6.50 µM
effect on urinary TXB2 excretion rates [13]: did not affect
increase in urinary CAR-HNE levels compared to ZK [13]: 1.7 fold
AGEs [13]: 337.2 ± 28.7 ^* FU/mg creatinine/day
CAR-HNE level [13]: 0.749 ± 0.37 nmol/day
8-epi-PGF2α level [13]: 37.6 ± 4.3 ng/day
stability to enzymatic hydrolysis in human serum (Stability): rapidly disappeared in human serum at the first time-point (60 min.)
time to disappearance in human serum (Stability; in vitro studies in the authors' laboratories): ≤ 5 min
hydrolysis in human liver [14]: ~30%
change in plasma cholesterol versus ZK [15]: –40%
change in plasma triglycerides versus ZK [15]: –35%
insulin resistance (HOMA-IR) versus ZK [15]: significantly improved
reduction of hyperinsulinaemia (plasma insulin) versus ZK [15]: 28.08%
effect on plasma glucose levels [15]: did not significantly affect
